What all share (format): functional
The species named for assay [1] is Bos taurus. Kind of assay: Increase in melting point temperature after 36 hr of incubation [1:5] as measurement of DNA binding affinity using calf thymus DNA. Summed up: (§1)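 Thermal denaturation of calf thymus DNA, 100 µM DNA with 20 µM ligand (1:5 ligand:DNA molar ratio). Buffer was aqueous 10 mM sodium phosphate with 1 mM EDTA, pH 7.00. Mixtures were incubated at 37°C for the stated time, then the shift in helix melting temperature versus DNA alone was recorded. DNA-only Tm is the mean of 10 determinations.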

Assay [2] is filed under the species Bos taurus. Nature of the assay: Increase in melting point temperature after 0h of incubation [1:5 ratio] as measurement of DNA binding affinity using calf thymus DNA. In a few lines: as §1
Assay [3] is filed under the species Bos taurus. Nature of the assay: Increase in melting point temperature after 18 hr of incubation [1:5] as measurement of DNA binding affinity using calf thymus DNA. Summed up: as §1

Take `COc1cc2c(cc1O)N=C[C@@H]1CCCN1C2=O`: the ΔTm in assay [1] amounted to 0.7 °C; in assay [2] it was 0.3 °C; in assay [3], 0.7 °C.
On to `COc1cc2c(cc1OCCCOc1cc3c(cc1OC)C(=O)N1CC(=C(F)F)C[C@H]1C=N3)N=C[C@@H]1CC(=C(F)F)CN1C2=O`, for which the ΔTm is 24.9 °C in assay [1], 20.8 °C in assay [2] and 24.6 °C in assay [3].
Taken in the same sequence, the figures for `COc1cc2c(cc1OCCCOc1cc3c(cc1OC)C(=O)N1CCC[C@H]1C=N3)N=C[C@@H]1CCCN1C2=O` were 15.7 °C, 10.2 °C and 15.1 °C.
As to `COc1cc2c(cc1O)N=C[C@@H]1CC(=C(F)F)CN1C2=O`, the ΔTm worked out at 2.2 °C in assay [1], 1 °C in assay [2] and 1.7 °C in assay [3].
Take `COc1cc2c(cc1OCCCCOc1cc3c(cc1OC)C(=O)N1CC(=C(F)F)C[C@H]1C=N3)N=C[C@@H]1CC(=C(F)F)CN1C2=O`: the ΔTm in assay [1] was found to be 6.5 °C; in assay [2], 2.1 °C; in assay [3], 5.2 °C.
Taken in the same sequence, the figures for `COc1cc2c(cc1OCCCCCOc1cc3c(cc1OC)C(=O)N1CC(=C(F)F)C[C@H]1C=N3)N=C[C@@H]1CC(=C(F)F)CN1C2=O` were 21.3 °C, 16.2 °C and 19.2 °C.
As for `C=C1C[C@H]2C=Nc3cc(OCCCOc4cc5c(cc4OC)C(=O)N4CC(=C)C[C@H]4C=N5)c(OC)cc3C(=O)N2C1`, the shift in melting temperature (ΔTm) in assay [2] came to 25.7 °C; in assay [3] it was 33.6 °C.
